Measurements from ChEMBL document CHEMBL4033653, “Effect of 1,2,3-triazole salts, non-classical bioisosteres of miltefosine, on Leishmania amazonensis” (Bioorg Med Chem, 2017).
Active and inactive are the calls of the source. No cut-off for these calls is given here.

Tests used:
Leishmania amazonensis [1] = assay: Antileishmanial activity against Leishmania amazonensis IFLA/BR/1967/PH8 promastigotes after 72 hrs by MTT assay; type: functional
Peritoneal macrophage = assay: (§1) Cytotoxicity against mouse peritoneal macrophages after 72 hrs by MTT assay; type: cell-based; settings: peritoneal macrophage, 72 h
Leishmania amazonensis [2] = assay: Induction of ROS accumulation in Leishmania amazonensis IFLA/BR/1967/PH8 promastigotes at 22 uM after 72 hrs by H2DCFDA staining-based fluorometric analysis relative to control; type: functional
Procedure, shortened: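 WT exponential-phase promastigotes treated at 25 °C; adjusted to 2x10^7 cells in PBS, loaded with H2DCFDA 30 min dark at room temperature; fluorescence 485/528 nm versus untreated; three independent experiments.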

Leishmania amazonensis [3] = assay: Antileishmanial activity against Leishmania amazonensis WHOM/BR/75/Josefa promastigotes transfected with green fluorescent protein after 72 hrs by MTT assay; type: functional
Leishmania amazonensis [4] = assay: Induction of apoptosis in Leishmania amazonensis IFLA/BR/1967/PH8 promastigotes assessed as late apoptotic population at 44 uM after 24 hrs by Annexin V-FITC/PI staining based flow cytometric analysis (reference value: 2.62%); type: functional
Procedure, shortened: (§2)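 Exponential-phase WT promastigotes (1x10^7 cells/mL) cultured 24 h at 25 °C; stained annexin V-FITC plus PI, flow cytometry with 10,000 events gated on parasites; quadrant percentages; three independent experiments.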

Leishmania amazonensis [5] = assay: Antileishmanial activity against Leishmania amazonensis WHOM/BR/75/Josefa amastigotes transfected with green fluorescent protein infected in murine macrophages after 72 hrs by fluorometric analysis; type: functional
Procedure, shortened: (§3)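 Infected murine macrophages treated 0.78-100.0 µM for 72 h; fluorescence read at 540/600 nm for RFP parasites (PH8) and 485/528 nm for GFP parasites (Josefa strain); IC50 from three independent experiments in duplicate.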

[6] = Selectivity index, ratio of CC50 for mouse peritoneal macrophages to IC50 for Leishmania amazonensis IFLA/BR/1967/PH8 amastigotes
Procedure, shortened: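 SI = CC50 for mouse peritoneal macrophages / amastigote IC50. […] IC50: WT-infected macrophages treated with 0.78–100.0 µM in sterile water; burden scored by counting amastigotes and infected/uninfected cells in at least 200 macrophages. Three experiments in duplicate.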

[7] = Selectivity index, ratio of CC50 for mouse peritoneal macrophages to IC50 for Leishmania amazonensis IFLA/BR/1967/PH8 amastigotes transfected with red fluorescent protein
Procedure, shortened: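 SI = CC50 for mouse peritoneal macrophages / RFP amastigote IC50. […] IC50: macrophages infected with RFP-expressing PH8 parasites, treated with 0.78–100.0 µM for 72 h; fluorescence read at 540 nm excitation/600 nm emission. Three experiments in duplicate.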

Leishmania amazonensis [8] = assay: Antileishmanial activity against Leishmania amazonensis IFLA/BR/1967/PH8 promastigotes transfected with red fluorescent protein after 72 hrs by MTT assay; type: functional; settings: IFLA/BR/1967/PH8, 72 h
Leishmania amazonensis [9] = assay: Antileishmanial activity against Leishmania amazonensis IFLA/BR/1967/PH8 amastigotes infected in murine macrophages after 72 hrs by fluorometric analysis; type: functional; settings: IFLA/BR/1967/PH8, 72 h
Leishmania amazonensis [10] = assay: Induction of apoptosis in Leishmania amazonensis IFLA/BR/1967/PH8 promastigotes assessed as early apoptotic population at 44 uM after 24 hrs by Annexin V-FITC/PI staining based flow cytometric analysis (reference value: 5.29%); type: functional; procedure, shortened: as §2
Leishmania amazonensis [11] = assay: Induction of DNA damage in Leishmania amazonensis IFLA/BR/1967/PH8 promastigotes at 22 uM after 24 hrs by TUNEL assay; type: functional
Procedure, shortened: (§4)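 Exponential-phase WT promastigotes (1x10^7 cells/mL) cultured 24 h at 25 °C; DNA fragmentation detected by TUNEL with DAPI counterstain, fluorescence microscopy at 100X.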

[12] = as §1; type: cell-based, Peritoneal macrophage; settings: peritoneal macrophages
[13] = Selectivity index, ratio of CC50 for mouse peritoneal macrophages to IC50 for Leishmania amazonensis WHOM/BR/75/Josefa amastigotes transfected with green fluorescent protein
Procedure, shortened: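 SI = CC50 for mouse peritoneal macrophages / GFP amastigote IC50. […] IC50: macrophages infected with GFP-expressing Josefa-strain parasites, treated with 0.78–100.0 µM for 72 h; fluorescence read at 485 nm excitation/528 nm emission. Three experiments in duplicate.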

Leishmania amazonensis [14] = assay: Induction of apoptosis in Leishmania amazonensis IFLA/BR/1967/PH8 promastigotes assessed as necrotic population at 44 uM after 24 hrs by Annexin V-FITC/PI staining based flow cytometric analysis (reference value: 0.03%); type: functional; procedure, shortened: as §2
Leishmania amazonensis [15] = assay: Antileishmanial activity against Leishmania amazonensis IFLA/BR/1967/PH8 amastigotes transfected with red fluorescent protein infected in murine macrophages after 72 hrs by fluorometric analysis; type: functional; settings: IFLA/BR/1967/PH8, 72 h; procedure, shortened: as §3
Leishmania amazonensis [16] = assay: Induction of lipid inclusions in Leishmania amazonensis IFLA/BR/1967/PH8 promastigotes at 5 uM after 24 hrs by Nile Red satining-based spectrofluorometric analysis; type: functional
Procedure, shortened: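 WT exponential-phase promastigotes (1x10^7 cells/mL) cultured 24 h at 25 °C, stained with Nile Red, fluorescence read spectrofluorometrically versus untreated; three experiments in triplicate.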

Leishmania amazonensis [17] = assay: Induction of plasma membrane permeability in Leishmania amazonensis IFLA/BR/1967/PH8 promastigotes form assessed as increase in fluorescence intensity at 20 uM after 24 hrs by PI staining-based spectrofluorometric analysis; type: functional
Procedure, shortened: (§5)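 Exponential WT promastigotes (1x10^7 cells/mL) treated 24 h at 25 °C; washed, PI 1.0 µg/mL 15 min dark at room temperature; fluorescence 540/600 nm as % increase over untreated; heat-killed cells (65 °C, 10 min) as positive control; three independent experiments.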

Leishmania amazonensis [18] = assay: Induction of morphological changes in Leishmania amazonensis IFLA/BR/1967/PH8 promastigotes assessed as rounded cell body at 2.5 to 20 uM after 24 hrs by Giemsa staining-based microscopic analysis; type: functional
Procedure, shortened: (§6)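 Exponential-phase promastigotes (1x10^7 cells/mL) treated 24 h at 25 °C; harvested, resuspended in PBS, smeared, ethanol-fixed, Giemsa-stained and examined by light microscopy.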

Leishmania amazonensis [19] = assay: Induction of lipid inclusions in Leishmania amazonensis IFLA/BR/1967/PH8 promastigotes at 2.5 uM after 24 hrs by Nile Red satining-based spectrofluorometric analysis; type: functional
Procedure, shortened: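 WT (PH8) promastigotes at 1x10^7 cells/mL in exponential phase, cultured 24 h at 25 °C with or without 2.5–20.0 µM. Parasites incubated with Nile Red, then fluorescence measured spectrofluorometrically. Reported as arbitrary fluorescence units versus untreated parasites, mean of three experiments run in triplicate.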

Leishmania amazonensis [20] = assay: Induction of autophagy in Leishmania amazonensis IFLA/BR/1967/PH8 promastigotes at 2.5 to 10 uM after 24 hrs by MDC staining-based fluorometric analysis; type: functional
Procedure, shortened: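 Exponential WT promastigotes (1x10^7 cells/mL) treated 24 h at 25 °C; washed, adjusted to 10x10^6 cells/mL, 100 µM monodansylcadaverine 1 h dark at 25 °C; fluorescence 335/460 nm versus untreated; three independent experiments.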

Leishmania amazonensis [21] = assay: Induction of DNA damage in Leishmania amazonensis IFLA/BR/1967/PH8 promastigotes at 5 to 10 uM after 24 hrs by TUNEL assay; type: functional; procedure, shortened: as §4
Leishmania amazonensis [22] = assay: Induction of morphological changes in Leishmania amazonensis IFLA/BR/1967/PH8 promastigotes assessed as parasite size reduction at 2.5 to 20 uM after 24 hrs by Giemsa staining-based microscopic analysis; type: functional; procedure, shortened: as §6
Leishmania amazonensis [23] = assay: Induction of plasma membrane permeability in Leishmania amazonensis IFLA/BR/1967/PH8 promastigotes form assessed as increase in fluorescence intensity at 2.5 to 10 uM after 24 hrs by PI staining-based spectrofluorometric analysis; type: functional; procedure, shortened: as §5
Leishmania amazonensis [24] = assay: Induction of morphological changes in Leishmania amazonensis IFLA/BR/1967/PH8 promastigotes assessed as altered parasite shape at 2.5 to 20 uM after 24 hrs by Giemsa staining-based microscopic analysis; type: functional; procedure, shortened: as §6
Leishmania amazonensis [25] = assay: Antileishmanial activity against Leishmania amazonensis IFLA/BR/1967/PH8 promastigotes at 2.5 to 20 uM incubated for 72 hrs followed by compound washout measured after 72 hrs by Neubauer chamber method; type: functional
Procedure, shortened: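 WT promastigotes exposed 72 h at 25 °C and counted; centrifuged, washed twice in PBS, adjusted to 10x10^6 cells/mL in drug-free Warren's medium + 10% serum; after 72 h at 25 °C viable cells counted in Neubauer chamber; three independent experiments in duplicate.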

[26] = Leishmania amazonensis, IFLA/BR/1967/PH8, 72 h

SMILES: CCCCn1cc(CO)[n+](CCC)n1
- IC50 (Leishmania amazonensis [1]; [26]): > 100 µM

SMILES: CCCCCCCCCCn1cc(CO)[n+](C)n1 [listing 1 of 2 here]
- IC50 (Leishmania amazonensis [1]): 14.3 µM

SMILES: CCCCCCCCCCn1cc(CO)[n+](CCC)n1 [listing 1 of 2 here]
- CC50 (Peritoneal macrophage): 3.9 µM
- IC50 (Leishmania amazonensis [1]): 0.7 µM

SMILES: CCCCCCn1cc(CO)[n+](CCC)n1
- IC50 (Leishmania amazonensis [1]; [26]): > 100 µM

SMILES: CCCCCCCCCCn1cc(CO)[n+](CCC)n1 [listing 2 of 2 here]
- CC50 (Peritoneal macrophage): 4.6 µM
- IC50 (Leishmania amazonensis [1]; [26]): 0.73 µM

SMILES: CCCCCCCCCCCCCCCCOP(=O)([O-])OCC[N+](C)(C)C [MILTEFOSINE]
- Activity (Leishmania amazonensis [2]): 66.7%
- IC50 (Leishmania amazonensis [3]): 13.2 µM
- Activity (Leishmania amazonensis [4]): 12.23%
- IC50 (Leishmania amazonensis [5]): 6.6 µM
- Ratio CC50/IC50 [6]: 34.2
- Ratio CC50/IC50 [7]: 11.3
- IC50 (Leishmania amazonensis [8]): 18.9 µM
- IC50 (Leishmania amazonensis [9]): 4.2 µM
- Activity (Leishmania amazonensis [10]): 53.22%
- Activity (Leishmania amazonensis [11]): Active
- CC50 at 72 h [12]: 144 µM
- Ratio CC50/IC50 [13]: 21.7
- Activity (Leishmania amazonensis [14]): 7.15%
- IC50 (Leishmania amazonensis [15]): 12.7 µM
- IC50 (Leishmania amazonensis [1]; [26]): 22 µM

SMILES: CCCCn1cc(CO)[n+](C)n1
- IC50 (Leishmania amazonensis [1]; [26]): > 100 µM

SMILES: CCCCCCn1cc(CO)[n+](C)n1
- IC50 (Leishmania amazonensis [1]; [26]): > 100 µM

SMILES: CCCCCCCCCCn1cc(CO)[n+](C)n1 [listing 2 of 2 here]
- Activity (Leishmania amazonensis [16]): inactive
- Activity (Leishmania amazonensis [17]): Active
- Activity (Leishmania amazonensis [18]): Active
- Activity (Leishmania amazonensis [19]): inactive
- Activity (Leishmania amazonensis [20]): inactive
- Activity (Leishmania amazonensis [21]): Active
- Activity (Leishmania amazonensis [22]): Active
- Activity (Leishmania amazonensis [23]): inactive
- Activity (Leishmania amazonensis [24]): Active
- Activity (Leishmania amazonensis [25]): Active
